# Results taken from ChEMBL document CHEMBL1142158, “Antibacterial activity and mechanism of action of a novel anilinouracil-fluoroquinolone hybrid compound” (Antimicrob Agents Chemother, 2007).
# Active and inactive are the calls of the source. The rule behind the calls is not given here.
# Columns and labels:
# [1] = Inhibition of Bacillus subtilis topoisomerase 4
# [2] = Inhibition of Bacillus subtilis gyrase
# [3] = test system: Staphylococcus aureus; assay: Antibacterial activity against HB-EMAU-resistant Staphylococcus aureus Smith; assay type: functional
# In short: (§1)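 Broth microdilution per CLSI with modified incubation. Log-phase cultures in cation-adjusted Mueller-Hinton broth, seeded at 1 x 10^5 CFU/ml. Compounds from DMSO stocks, 1% DMSO final. Incubated 37°C, 16 to 20 h, shaken. Growth read as OD600. MIC is the lowest concentration with no apparent growth. Run in quadruplicate; highest value reported.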
# [4] = Cytotoxicity against human MRC5 cells; assay type: cell-based
# In short: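 MRC-5 human diploid fibroblasts, 4 x 10^3 cells per well, exposed to compound from DMSO stock (final 1%) in minimal essential medium with 10% fetal calf serum for 72 h at 37°C beside a DMSO-only control.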
# [5] = test system: Streptococcus pneumoniae; assay: Antibacterial activity against penicillin-resistant Streptococcus pneumoniae 700673; assay type: functional
# In short: (§2)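 Streptococci tested by CLSI broth microdilution in Mueller-Hinton broth with 5% defibrinated horse blood, log-phase inoculum at 1 x 10^5 CFU/ml. Incubated 37°C with shaking, 16 to 20 h, in 5% humidified CO2. Compounds at 1% DMSO final. MIC is the lowest concentration without growth by OD600. Quadruplicate; highest MIC reported.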
# [6] = test system: Bacillus cereus; assay: Antibacterial activity against Bacillus cereus 4342; assay type: functional
# [7] = test system: Bacillus subtilis; assay: Inhibition of DNA synthesis in Bacillus subtilis BD54; assay type: functional, organism-based
# In short: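 B. subtilis BD54 grown to log phase in C plus 50 medium; compound in DMSO added with [8-3H]adenine at time zero, at 5x or 1x MIC; samples over time. DNA = alkali-insensitive TCA-insoluble label; RNA = total TCA-insoluble minus DNA. Effect judged against diluent-control incorporation.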
# [8] = Inhibition of calf thymus DNA polymerase alpha; design: species or system Bos taurus
# In short: (§3)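 Calf thymus pol alpha or human pol gamma, 0.025 to 0.06 U, added to compound dilutions in reaction mixture; 25 min at 37°C; stopped with ice-cold 10% TCA/10 mM pyrophosphate; precipitated [3H]DNA collected on filters and counted. Ki values for dGTP-competitive inhibitors obtained by truncated assay lacking dGTP.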
# [9] = test system: Bacillus anthracis; assay: Antibacterial activity against Bacillus anthracis Sterne; assay type: functional
# [10] = test system: Pseudomonas aeruginosa; assay: Antibacterial activity against Pseudomonas aeruginosa 27853; assay type: functional
# [11] = test system: Staphylococcus aureus; assay: Antibacterial activity against HB-EMAU-resistant and ciprofloxacin-resistant Staphylococcus aureus Smith; assay type: functional; in short: as §1
# [12] = test system: Escherichia coli; assay: Antibacterial activity against Escherichia coli J53; assay type: functional
# [13] = test system: Staphylococcus aureus; assay: Antibacterial activity against methicillin-resistant Staphylococcus aureus 1094; assay type: functional; in short: as §1
# [14] = test system: Streptococcus pyogenes; assay: Antibacterial activity against Streptococcus pyogenes 12344; assay type: functional
# [15] = test system: Streptococcus pneumoniae; assay: Antibacterial activity against penicillin-resistant Streptococcus pneumoniae 700671; assay type: functional; in short: as §2
# [16] = test system: Enterococcus faecium; assay: Antibacterial activity against Enterococcus faecium 19434; assay type: functional; in short: as §1
# [17] = test system: Staphylococcus aureus; assay: Antibacterial activity against methicillin-resistant Staphylococcus aureus B42876; assay type: functional; in short: as §1
# [18] = test system: Enterococcus faecalis; assay: Antibacterial activity against vancomycin-resistant Enterococcus faecalis 51299; assay type: functional; in short: as §1
# [19] = test system: Staphylococcus aureus; assay: Antibacterial activity against methicillin-resistant Staphylococcus aureus 1123; assay type: functional; in short: as §1
# [20] = test system: Staphylococcus aureus; assay: Antibacterial activity against Staphylococcus aureus Smith in presence of 10% FCS; assay type: functional
# [21] = test system: Staphylococcus aureus; assay: Antibacterial activity against methicillin-resistant Staphylococcus aureus 1132; assay type: functional; in short: as §1
# [22] = test system: Staphylococcus aureus; assay: Antibacterial activity against ciprofloxacin-resistant Staphylococcus aureus Smith; assay type: functional; in short: as §1
# [23] = test system: Staphylococcus aureus; assay: Antibacterial activity against mupirocin-resistant Staphylococcus aureus 777; assay type: functional; in short: as §1
# [24] = test system: Enterococcus faecalis; assay: Antibacterial activity against vancomycin-resistant Enterococcus faecalis 51575; assay type: functional; in short: as §1
# [25] = test system: Staphylococcus aureus; assay: Antibacterial activity against Staphylococcus aureus 25923; assay type: functional; in short: as §1
# [26] = test system: Escherichia coli; assay: Antibacterial activity against ciprofloxacin-resistant Escherichia coli XL1-Blue; assay type: functional; in short: as §1
# [27] = test system: Bacillus thuringiensis; assay: Antibacterial activity against Bacillus thuringiensis 10792; assay type: functional
# [28] = test system: Staphylococcus aureus; assay: Antibacterial activity against Staphylococcus aureus 1081; assay type: functional; in short: as §1
# [29] = test system: Staphylococcus aureus; assay: Antibacterial activity against Staphylococcus aureus Smith 13709; assay type: functional; in short: as §1
# [30] = test system: Enterococcus faecium; assay: Antibacterial activity against vancomycin-resistant Enterococcus faecium 1644; assay type: functional; in short: as §1
# [31] = test system: Bacillus thuringiensis; assay: Antibacterial activity against Bacillus thuringiensis 33679; assay type: functional
# [32] = test system: Stenotrophomonas maltophilia; assay: Antibacterial activity against Stenotrophomonas maltophilia 13637; assay type: functional
# [33] = test system: Bacillus subtilis; assay: Antibacterial activity against Bacillus subtilis BD54; assay type: functional
# [34] = test system: Enterococcus faecium; assay: Antibacterial activity against vancomycin-resistant Enterococcus faecium B42762; assay type: functional; in short: as §1
# [35] = test system: Streptococcus pneumoniae; assay: Antibacterial activity against penicillin-resistant Streptococcus pneumoniae 700670; assay type: functional; in short: as §2
# [36] = test system: Bacillus cereus; assay: Antibacterial activity against Bacillus cereus 6464; assay type: functional
# [37] = Inhibition of Bacillus subtilis DNA polymerase 3E
# In short: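 Recombinant B. subtilis pol IIIE. Serial compound dilutions in DMSO; 30 mM Tris pH 7.5, 10 mM Mg acetate, 4 mM DTT, 20% glycerol, 25 µM each dATP/dCTP/dGTP, 10 µM [3H]dTTP, 0.4 mg/ml activated calf thymus DNA; 0.025 to 0.06 U enzyme, 10 min at 30°C. TCA-precipitated, filter-collected label counted by scintillation.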
# [38] = test system: Enterococcus faecalis; assay: Antibacterial activity against Enterococcus faecalis 29212; assay type: functional; in short: as §1
# [39] = test system: Klebsiella pneumoniae; assay: Antibacterial activity against Klebsiella pneumoniae 5657; assay type: functional
# [40] = test system: Streptococcus pneumoniae; assay: Antibacterial activity against penicillin-resistant Streptococcus pneumoniae 700677; assay type: functional; in short: as §2
# [41] = test system: Streptococcus pneumoniae; assay: Antibacterial activity against Streptococcus pneumoniae 49619; assay type: functional; in short: as §2
# [42] = test system: Staphylococcus aureus; assay: Antibacterial activity against mupirocin-sensitive Staphylococcus aureus 2529; assay type: functional
# [43] = Therapeutic index, CC50 for MRC5 cells/MIC for Staphylococcus aureus Smith; assay type: cell-based; conditions: human
# [44] = molecular target: T1, DNA polymerase subunit gamma-1 (Homo sapiens, UniProt P54098); assay: Inhibition of human DNA polymerase gamma; in short: as §3
# T1 sequence (P54098 whole entry): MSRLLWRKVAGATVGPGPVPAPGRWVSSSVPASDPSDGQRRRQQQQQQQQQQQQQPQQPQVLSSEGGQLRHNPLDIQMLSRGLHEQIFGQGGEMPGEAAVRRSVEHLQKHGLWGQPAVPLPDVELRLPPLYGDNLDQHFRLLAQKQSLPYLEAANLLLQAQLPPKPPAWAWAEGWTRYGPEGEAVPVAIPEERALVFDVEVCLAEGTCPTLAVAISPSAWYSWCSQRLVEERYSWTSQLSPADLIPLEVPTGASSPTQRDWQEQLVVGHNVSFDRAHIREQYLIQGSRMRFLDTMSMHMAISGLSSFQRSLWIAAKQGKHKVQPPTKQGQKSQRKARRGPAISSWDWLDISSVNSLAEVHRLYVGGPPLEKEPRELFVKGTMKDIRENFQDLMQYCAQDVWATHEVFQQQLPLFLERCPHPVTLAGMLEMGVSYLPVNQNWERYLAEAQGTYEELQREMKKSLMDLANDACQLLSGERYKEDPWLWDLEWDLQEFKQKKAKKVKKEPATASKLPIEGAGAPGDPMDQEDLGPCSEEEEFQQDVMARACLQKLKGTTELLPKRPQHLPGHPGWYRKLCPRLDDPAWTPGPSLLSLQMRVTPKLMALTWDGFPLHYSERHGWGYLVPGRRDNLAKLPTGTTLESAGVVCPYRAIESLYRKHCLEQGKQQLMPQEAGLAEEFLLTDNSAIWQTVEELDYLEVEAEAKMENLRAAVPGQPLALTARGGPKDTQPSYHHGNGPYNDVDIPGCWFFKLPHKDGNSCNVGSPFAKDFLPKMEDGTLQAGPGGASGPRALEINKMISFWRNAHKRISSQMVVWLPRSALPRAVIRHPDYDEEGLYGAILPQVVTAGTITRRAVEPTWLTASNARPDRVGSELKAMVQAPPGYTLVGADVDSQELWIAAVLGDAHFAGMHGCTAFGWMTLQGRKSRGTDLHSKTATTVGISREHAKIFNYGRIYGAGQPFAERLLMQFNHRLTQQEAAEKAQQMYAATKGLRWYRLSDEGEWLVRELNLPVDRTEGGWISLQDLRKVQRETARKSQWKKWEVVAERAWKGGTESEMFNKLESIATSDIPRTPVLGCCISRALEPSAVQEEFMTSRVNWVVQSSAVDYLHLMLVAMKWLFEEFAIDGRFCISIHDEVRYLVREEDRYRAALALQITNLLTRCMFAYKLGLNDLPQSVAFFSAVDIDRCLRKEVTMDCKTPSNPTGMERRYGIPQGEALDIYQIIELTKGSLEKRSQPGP
# [45] = test system: Enterococcus faecium; assay: Antibacterial activity against vancomycin and linezolid-resistant Enterococcus faecium F118; assay type: functional; in short: as §1
# [46] = test system: Enterococcus faecalis; assay: Antibacterial activity against vancomycin-resistant Enterococcus faecalis 700802; assay type: functional; in short: as §1
# [47] = test system: Streptococcus pneumoniae; assay: Antibacterial activity against penicillin-resistant Streptococcus pneumoniae 700674; assay type: functional; in short: as §2
smiles,measurement,setting,value
CCn1cc(C(=O)O)c(=O)c2ccc(C)nc21 [NALIDIXIC ACID],IC50,[1],1090 µM
same,IC50,[2],149 µM
CCc1cc(Nc2cc(=O)n(CCCCN3CCN(c4c(F)cc5c(=O)c(C(=O)O)cn(C6CC6)c5c4F)CC3C)c(=O)[nH]2)ccc1C (centres undefined),MIC,[3],0.625 µg/mL
same,CC50,[4],> 80 µg/mL
same,MIC,[5],0.313 µg/mL
same,MIC,[6],0.156 µg/mL
same,Activity,[7],Active
same,Ki,[8],> 482 µM
same,MIC,[9],0.156 µg/mL
same,MIC,[10],> 80 µg/mL
same,MIC,[11],20 µg/mL
same,MIC,[12],2.5 µg/mL
same,MIC,[13],1.25 µg/mL
same,MIC,[14],0.313 µg/mL
same,MIC,[15],0.313 µg/mL
same,MIC,[16],2.5 µg/mL
same,MIC,[17],2.5 µg/mL
same,MIC,[18],1.25 µg/mL
same,IC50,[1],43.6 µM
same,MIC,[19],1.25 µg/mL
same,MIC,[20],0.625 µg/mL
same,MIC,[21],0.625 µg/mL
same,MIC,[22],1.25 µg/mL
same,MIC,[23],2.5 µg/mL
same,MIC,[24],1.25 µg/mL
same,MIC,[25],0.625 µg/mL
same,MIC,[26],1.25 µg/mL
same,MIC,[27],0.156 µg/mL
same,MIC,[28],0.625 µg/mL
same,MIC,[29],0.313 µg/mL
same,MIC,[30],1.25 µg/mL
same,MIC,[31],0.156 µg/mL
same,MIC,[32],10 µg/mL
same,MIC,[33],0.156 µg/mL
same,MIC,[34],1.25 µg/mL
same,IC50,[2],31 µM
same,MIC,[35],0.625 µg/mL
same,MIC,[36],0.156 µg/mL
same,Ki,[37],> 482 µM
same,MIC,[38],1.25 µg/mL
same,MIC,[39],20 µg/mL
same,MIC,[40],0.313 µg/mL
same,MIC,[41],0.625 µg/mL
same,MIC,[42],5 µg/mL
same,selectivity ratio,[43],> 128
same,Ki,[44],684 µM
same,MIC,[45],1.25 µg/mL
same,MIC,[46],1.25 µg/mL
same,MIC,[47],0.625 µg/mL
